Calls of active or inactive are those of the source. The rule behind the calls is not given here.
How the values were obtained:
A498 = assay: Cytotoxicity against human A498 cells assessed as growth inhibition after 48 hrs by SRB assay; assay type: functional; settings: A498, 48 h
Hs-578T = assay: Cytotoxicity against human Hs578T cells assessed as growth inhibition after 48 hrs by SRB assay; assay type: functional
OVCAR-4 = assay: Cytotoxicity against human OVCAR4 cells assessed as growth inhibition after 48 hrs by SRB assay; assay type: functional; settings: OVCAR-4, 48 h
OVCAR-8 = assay: Cytotoxicity against human OVCAR8 cells assessed as growth inhibition after 48 hrs by SRB assay; assay type: functional; settings: OVCAR-8, 48 h
K562 = assay: Cytotoxicity against human K562 cells assessed as growth inhibition after 48 hrs by SRB assay; assay type: functional; settings: K562, 48 h
SK-OV-3 = assay: Cytotoxicity against human SKOV3 cells assessed as growth inhibition after 48 hrs by SRB assay; assay type: functional; settings: SK-OV-3, 48 h
OVCAR-3 = assay: Cytotoxicity against human OVCAR3 cells assessed as growth inhibition after 48 hrs by SRB assay; assay type: functional; settings: OVCAR-3, 48 h
U-251 = assay: Cytotoxicity against human U251 cells assessed as growth inhibition after 48 hrs by SRB assay; assay type: functional; settings: U-251, 48 h
HOP-62 = assay: Cytotoxicity against human HOP62 cells assessed as growth inhibition after 48 hrs by SRB assay; assay type: functional; settings: HOP-62, 48 h
RPMI-8226 = assay: Cytotoxicity against human RPMI8226 cells assessed as growth inhibition after 48 hrs by SRB assay; assay type: functional; settings: RPMI-8226, 48 h
MCF7 = assay: Cytotoxicity against human MCF7 cells assessed as growth inhibition after 48 hrs by SRB assay; assay type: functional; settings: MCF7, 48 h
786-0 = assay: Cytotoxicity against human 786-0 cells assessed as growth inhibition after 48 hrs by SRB assay; assay type: functional; settings: 786-0, 48 h
UO-31 = assay: Cytotoxicity against human UO31 cells assessed as growth inhibition after 48 hrs by SRB assay; assay type: functional; settings: UO-31, 48 h
HL-60(TB) = assay: Cytotoxicity against human HL-60(TB) cells assessed as growth inhibition after 48 hrs by SRB assay; assay type: functional; settings: HL-60, 48 h
[1] = Cytotoxicity against human EKVX cells assessed as growth inhibition after 48 hrs by SRB assay; assay type: functional
[2] = Relative resistance, ratio of IC50 for M6-6 in human SKOV3 cells to IC50 for human SKOV3 cells; design: species or system SK-OV-3
Procedure, shortened: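 SRB antiproliferative assay on isogenic pairs: parental SK-OV-3 vs Pgp-overexpressing SK-OV-3 MDR-M6-6, and parental HeLa vs βIII-tubulin-transfected HeLa. IC50 is the mean ± SD of at least three independent experiments. Relative resistance (Rr) is the IC50 of the transduced line divided by the IC50 of the parental line.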

SF-268 = assay: Cytotoxicity against human SF268 cells assessed as growth inhibition after 48 hrs by SRB assay; assay type: functional; settings: SF-268, 48 h
SF-295 = assay: Cytotoxicity against human SF295 cells assessed as growth inhibition after 48 hrs by SRB assay; assay type: functional; settings: SF-295, 48 h
COLO 205 = assay: Cytotoxicity against human COLO205 cells assessed as growth inhibition after 48 hrs by SRB assay; assay type: functional; settings: COLO 205, 48 h
SNB-19 = assay: Cytotoxicity against human SNB19 cells assessed as growth inhibition after 48 hrs by SRB assay; assay type: functional; settings: SNB-19, 48 h
SF-539 = assay: Cytotoxicity against human SF539 cells assessed as growth inhibition after 48 hrs by SRB assay; assay type: functional; settings: SF-539, 48 h
Mus musculus [3] = assay: Toxicity in athymic nude mouse xenografted in human MDA-MB-231 cells assessed as body weight loss at 50 mg/kg, ip bid administered every other day started on day 14 followed by compound readministration every other day started on day 27 (reference value: 6.7%); assay type: organism-based; design: dose 50 mg/kg, route intraperitoneal; settings: in vivo
Mus musculus [4] = assay: Toxicity in athymic nude mouse xenografted in human MDA-MB-231 cells assessed as body weight loss at 75 mg/kg, ip qd administered every other day started on day 14 for 5 days followed by compound readministration on day 27 (reference value: 6.7%); assay type: organism-based; design: dose 75 mg/kg, route intraperitoneal; settings: in vivo, 120 h
MDA-MB-231 [5] = assay: Antitumor activity against human MDA-MB-231 cells xenografted in athymic nude mouse assessed as delay in tumor growth at 75 mg/kg, ip qd administered every other day started on day 14 for 5 days followed by compound readministration on day 27 measured on day 31 relative to control; assay type: functional; settings: route intraperitoneal
Procedure, shortened: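 MDA-MB-231T tumor fragments implanted sc in female athymic nude mice and staged to about 125 mg. Dosing was ip in 10% DMSO in saline/Tween 80, with courses starting day 14 and again day 27. Groups had 8 treated animals and 16 controls. Growth delay (T-C/C) is the median days for treated vs control tumors to reach a predetermined size, normalized to control, as %.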

MDA-MB-231 [6] = assay: Antitumor activity against human MDA-MB-231 cells xenografted in athymic nude mouse assessed as tumor free state at 75 mg/kg, ip qd administered on day 14 for 5 days followed by compound readministration on day 27 measured on day 41; assay type: functional, organism-based; design: dose 75 mg/kg
Procedure, shortened: (§1)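 Female athymic nude mice carried sc MDA-MB-231T tumor fragments staged to about 125 mg. Compound was given ip as a solution in 10% DMSO in saline/Tween 80, with courses beginning day 14 and repeated from day 27. Groups had 8 animals, with 16 vehicle controls. Animals were scored as tumor-free on day 41.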

Mus musculus [7] = assay: Toxicity in athymic nude mouse xenografted in human MDA-MB-231 cells assessed as body weight loss at 50 mg/kg, ip qd administered on day 14 for 5 days followed by compound readministration on day 27 (reference value: 6.7%); assay type: organism-based; design: dose 50 mg/kg, route intraperitoneal; settings: in vivo, 120 h
MDA-MB-231 [8] = assay: Antitumor activity against human MDA-MB-231 cells xenografted in athymic nude mouse assessed as net tumor log cell kill at 50 mg/kg, ip bid administered every other day started on day 14 followed by compound readministration every other day started on day 27; assay type: functional; settings: route intraperitoneal
Procedure, shortened: (§2)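 Female athymic nude mice were implanted sc with an MDA-MB-231T tumour fragment, and tumours were staged to about 125 mg. Drug was given ip in 10% DMSO in saline/Tween 80, with courses starting day 14 and repeated from day 27. There were 8 animals per treated group and 16 controls. Read-outs were body weight, deaths, median tumour mass as T/C, days to a predetermined size as T-C/C, and net log cell kill.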

Mus musculus [9] = assay: Toxicity in athymic nude mouse xenografted in human MDA-MB-231 cells assessed as body weight loss at 75 mg/kg, ip qd administered on day 14 for 5 days followed by compound readministration on day 27 (reference value: 6.7%); assay type: organism-based; design: dose 75 mg/kg, route intraperitoneal; settings: in vivo, 120 h
MDA-MB-231 [10] = assay: Antitumor activity against human MDA-MB-231 cells xenografted in athymic nude mouse assessed as tumor free state at 50 mg/kg, ip qd administered on day 14 for 5 days followed by compound readministration on day 27 measured on day 41; assay type: functional, organism-based; design: dose 50 mg/kg; procedure, shortened: as §1
MDA-MB-231 [11] = assay: Antitumor activity against human MDA-MB-231 cells xenografted in athymic nude mouse assessed as delay in tumor growth at 50 mg/kg, ip qd administered on day 14 for 5 days followed by compound readministration on day 27 measured on day 31 relative to control; assay type: functional; settings: route intraperitoneal; procedure, shortened: as §2

**Q.** Which GI50 (A498) does the source give for `COc1ccc(N(C)c2nc(C)nc3c2CC(C)C3)cc1.Cl` (racemic) here?
**A.** The GI50 was < 10 nM.

**Q.** And the GI50 (Hs-578T)?
**A.** Its GI50 is < 10 nM.

**Q.** And the GI50 (OVCAR-4)?
**A.** The GI50 was 26.8 nM.

**Q.** What about the GI50 (OVCAR-8) of the same molecule?
**A.** The GI50 was 32.8 nM.

**Q.** And the GI50 (K562)?
**A.** Its GI50 is < 10 nM.

**Q.** What about the GI50 (SK-OV-3) of the same molecule?
**A.** The GI50 was 27.5 nM.

**Q.** What about the GI50 (OVCAR-3) of the same molecule?
**A.** The GI50 was < 10 nM.

**Q.** What about the GI50 (U-251) of the same molecule?
**A.** The GI50 was 12.5 nM.

**Q.** What about the GI50 (HOP-62) of the same molecule?
**A.** Its GI50 is 19.4 nM.

**Q.** What about the GI50 (RPMI-8226) of the same molecule?
**A.** Its GI50 is 15.7 nM.

**Q.** And the GI50 (MCF7)?
**A.** The GI50 was < 10 nM.

**Q.** What about the GI50 (786-0) of the same molecule?
**A.** Its GI50 is 34.8 nM.

**Q.** What about the GI50 (UO-31) of the same molecule?
**A.** The GI50 was 13.4 nM.

**Q.** And the GI50 (HL-60(TB))?
**A.** Its GI50 is < 10 nM.

**Q.** And the GI50 [1]?
**A.** Its GI50 is 19.6 nM.

**Q.** What about the “Ratio IC50” value [2] of the same molecule?
**A.** The value was 1.2.

**Q.** What about the GI50 (SF-268) of the same molecule?
**A.** Its GI50 is 15.2 nM.

**Q.** What about the GI50 (SF-295) of the same molecule?
**A.** The GI50 was < 10 nM.

**Q.** And the GI50 (COLO 205)?
**A.** The GI50 was 18.3 nM.

**Q.** And the GI50 (SNB-19)?
**A.** Its GI50 is 36.9 nM.

**Q.** What about the GI50 (SF-539) of the same molecule?
**A.** Its GI50 is 11.4 nM.

**Q.** Which results are given for `COc1ccc(N(C)c2nc(C)nc3c2CCC3)cc1.Cl`?
**A.** GI50 (A498): < 10 nM; GI50 (Hs-578T): < 10 nM; %max (Mus musculus [3]): 7.8%; GI50 (OVCAR-4): 22.9 nM; GI50 (OVCAR-8): 21.8 nM; GI50 (K562): < 10 nM; %max (Mus musculus [4]): 9%; GI50 (SK-OV-3): 14.6 nM; GI50 (OVCAR-3): < 10 nM; GI50 (U-251): < 10 nM; GI50 (HOP-62): < 10 nM; Activity (MDA-MB-231 [5]): 44%; GI50 (RPMI-8226): 14.3 nM; GI50 (MCF7): < 10 nM; GI50 (786-0): 17.8 nM; Activity (MDA-MB-231 [6]): Active; %max (Mus musculus [7]): 7.7%; GI50 (UO-31): 46.1 nM; GI50 (HL-60(TB)): < 10 nM; LCK (MDA-MB-231 [8]): -1.3; %max (Mus musculus [9]): 7.9%; Activity (MDA-MB-231 [10]): Active; GI50 [1]: 34.8 nM; GI50 (SF-268): 13.9 nM; GI50 (SF-295): < 10 nM; Activity (MDA-MB-231 [11]): 27%; GI50 (COLO 205): < 10 nM; GI50 (SNB-19): 17 nM; GI50 (SF-539): < 10 nM

Reference: ChEMBL document CHEMBL2424583, “Structure-activity relationship and in vitro and in vivo evaluation of the potent cytotoxic anti-microtubule agent N-(4-methoxyphenyl)-N,2,6-trimethyl-6,7-dihydro-5H-cyclopenta[d]pyrimidin-4-aminium chloride and its analogues as antitumor agents” (J Med Chem, 2013)
